Experimental data published in ChEMBL document CHEMBL1137414, “3'-Substituted 7-halogenoindirubins, a new class of cell death inducing agents” (J Med Chem, 2006).

Tests used:
HT-29 = assay: Survival of human HT29 cells after 48 hrs by MTS reduction assay; type: functional, cell-based
HEK293 = assay: Survival of human HEK293 cells after 48 hrs by MTS reduction assay; type: functional, cell-based
SH-SY5Y [1] = assay: Survival of human SH-SY5Y cells after 24 hrs by MTS reduction assay; type: functional, cell-based
SH-SY5Y [2] = assay: Death of human SH-SY5Y cells in absence of 20 uM Q-VD-OPh by MTS reduction assay; type: functional, cell-based
MDA-MB-231 = assay: Survival of human MDA-MB-231 cells after 48 hrs by MTS reduction assay; type: functional, cell-based
How it was run: (§1)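 Viability read by MTS reduction. IC50 taken from dose-response curves, triplicate measurements. HCT116 grown in McCoy's 5A with 10% FCS. MDA-MB-231 grown in DMEM with 10% FCS and seeded at 7500 cells/well.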

Huh-7 = assay: Survival of human Huh7 cells after 48 hrs by MTS reduction assay; type: functional, cell-based
SH-SY5Y [3] = assay: Death of human SH-SY5Y cells at 25 uM after 48 hrs by LDH release assay; type: functional
How it was run: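 SH-SY5Y human neuroblastoma cells were grown in DMEM with 2 mM L-glutamine, antibiotics and 10% FCS at 37 °C under 5% CO2. […] Lactate dehydrogenase release was measured 48 h after addition and expressed as percent cell death.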

SH-SY5Y [4] = assay: Death of human SH-SY5Y cells in presence of 20 uM Q-VD-OPh by MTS reduction assay; type: functional, cell-based
BP8 = assay: Survival of […] AhR -/- BP8 cells after 48 hrs by MTS reduction assay; type: functional, cell-based
SH-SY5Y [5] = assay: Survival of human SH-SY5Y cells after 48 hrs by MTS reduction assay; type: functional, cell-based
[6] = Survival of mouse F1 cells after 48 hrs by MTS reduction assay; settings: Mus musculus, F1, 48 h
SH-SY5Y [7] = assay: Survival of human SH-SY5Y cells at 25 uM by MTS reduction assay; type: functional, cell-based; settings: for viability at 25 µM: Homo sapiens, SH-SY5Y, read-out: Survival
How it was run: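 Viability was read by MTS reduction and expressed as percent of untreated cells, as the average ± SE of three independent measurements, representative of two independent experiments.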

A549 = assay: Survival of human A549 cells after 48 hrs by MTS reduction assay; type: functional, cell-based
PC-3 = assay: Survival of human PC3 cells after 48 hrs by MTS reduction assay; type: functional, cell-based
HCT-116 = assay: Survival of human HCT116 cells after 48 hrs by MTS reduction assay; type: functional, cell-based; how it was run: as §1
[8] = Inhibition of starfish CDK1/cyclin B in presence of 15 uM ATP; parameters: species or system Marthasterias glacialis
[9] = target: Glycogen synthase kinase-3 (Homo sapiens, UniProt P49840+P49841); assay: Inhibition of porcine brain GSK3alpha/beta; settings: Sus scrofa
[10] = target: Cyclin-dependent kinase 5/CDK5 activator 1 (Homo sapiens, UniProt Q00535); assay: (§2) Inhibition of mammalian CDK5/p25; type: protein-complex assay
How it was run: (§3)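 Recombinant CDK5 and p25, each expressed in E. coli as GST fusions and affinity-purified on glutathione agarose, mixed in equal amounts. Phosphate incorporation onto P81 paper read by scintillation counting, blank subtracted. Activity taken as % of uninhibited. IC50 from dose-response curves.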

[11] = target: Cyclin-dependent kinase 5/CDK5 activator 1 (Homo sapiens, UniProt Q00535+Q15078); assay: as §2; type: protein-complex assay; how it was run: as §3
F1 (hepatoma cell line) = assay: Survival of mouse F1 cells after 48 hrs by MTS reduction assay; settings: F1
[12] = Homo sapiens, SH-SY5Y, read-out: IC50

Cyclin-dependent kinase 5/CDK5 activator 1 (Homo sapiens, UniProt Q00535), sequence (Q00535 whole entry, the tested form may be a part): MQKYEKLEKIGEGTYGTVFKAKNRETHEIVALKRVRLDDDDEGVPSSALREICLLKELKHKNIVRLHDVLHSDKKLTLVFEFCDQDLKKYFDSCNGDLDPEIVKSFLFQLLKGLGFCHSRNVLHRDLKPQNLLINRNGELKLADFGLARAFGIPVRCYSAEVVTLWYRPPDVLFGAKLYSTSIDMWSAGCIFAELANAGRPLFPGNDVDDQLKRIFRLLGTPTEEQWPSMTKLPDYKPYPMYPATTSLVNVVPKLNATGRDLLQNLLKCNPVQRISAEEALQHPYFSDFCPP
Cyclin-dependent kinase 5/CDK5 activator 1 (Homo sapiens, UniProt Q00535), sequence (Q15078 whole entry, further chain, the tested form may be a part): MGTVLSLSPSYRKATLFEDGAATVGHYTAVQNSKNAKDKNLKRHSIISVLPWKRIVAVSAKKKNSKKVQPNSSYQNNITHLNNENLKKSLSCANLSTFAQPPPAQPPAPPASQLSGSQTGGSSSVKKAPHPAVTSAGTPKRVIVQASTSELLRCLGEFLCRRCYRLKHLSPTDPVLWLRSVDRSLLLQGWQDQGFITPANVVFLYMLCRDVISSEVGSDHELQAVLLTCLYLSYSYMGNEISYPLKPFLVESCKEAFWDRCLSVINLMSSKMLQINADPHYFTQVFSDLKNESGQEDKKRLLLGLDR
Glycogen synthase kinase-3, sequence (P49840 whole entry, looked up): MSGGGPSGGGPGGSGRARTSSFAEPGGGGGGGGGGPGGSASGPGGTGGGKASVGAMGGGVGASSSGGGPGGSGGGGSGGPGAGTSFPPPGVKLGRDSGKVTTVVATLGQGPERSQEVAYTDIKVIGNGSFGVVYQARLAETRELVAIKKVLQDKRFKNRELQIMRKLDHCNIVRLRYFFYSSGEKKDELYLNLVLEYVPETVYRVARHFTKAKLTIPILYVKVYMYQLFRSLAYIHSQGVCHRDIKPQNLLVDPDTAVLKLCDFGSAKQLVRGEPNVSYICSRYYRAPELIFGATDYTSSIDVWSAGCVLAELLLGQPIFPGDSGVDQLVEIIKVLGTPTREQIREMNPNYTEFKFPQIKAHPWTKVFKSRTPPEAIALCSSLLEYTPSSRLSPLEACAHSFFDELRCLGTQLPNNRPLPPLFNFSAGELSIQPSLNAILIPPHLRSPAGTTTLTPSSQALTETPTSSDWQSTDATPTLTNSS
Glycogen synthase kinase-3, sequence (P49841 whole entry, looked up): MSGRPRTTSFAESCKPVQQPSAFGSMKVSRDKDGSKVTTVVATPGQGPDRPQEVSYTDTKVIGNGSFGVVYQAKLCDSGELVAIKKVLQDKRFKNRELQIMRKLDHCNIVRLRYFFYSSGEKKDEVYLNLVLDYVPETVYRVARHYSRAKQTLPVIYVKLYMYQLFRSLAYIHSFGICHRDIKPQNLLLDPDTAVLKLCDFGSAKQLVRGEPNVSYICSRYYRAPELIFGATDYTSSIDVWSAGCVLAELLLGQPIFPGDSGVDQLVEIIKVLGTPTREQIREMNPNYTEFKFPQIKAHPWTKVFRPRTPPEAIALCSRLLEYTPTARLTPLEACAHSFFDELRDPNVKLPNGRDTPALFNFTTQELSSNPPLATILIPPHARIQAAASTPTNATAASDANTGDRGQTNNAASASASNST
Cyclin-dependent kinase 5/CDK5 activator 1 (Homo sapiens, UniProt Q00535+Q15078), sequence (Q00535 whole entry): as the sequence (Q00535 whole entry, the tested form may be a part) above
Cyclin-dependent kinase 5/CDK5 activator 1 (Homo sapiens, UniProt Q00535+Q15078), sequence (Q15078 whole entry): as the sequence (Q15078 whole entry, further chain, the tested form may be a part) above

SMILES: O=Nc1c(-c2c(O)[nH]c3c(Br)cccc23)[nH]c2ccccc12
- IC50 (HT-29; Homo sapiens, HT-29, 48 h): 21.2 µM
- IC50 (HEK293; Homo sapiens, HEK293, 48 h): 12.3 µM
- IC50 (SH-SY5Y [1]; Homo sapiens, SH-SY5Y, 24 h): 8 µM
- IC50 (SH-SY5Y [2]; [12]): 7 µM
- IC50 (MDA-MB-231; Homo sapiens, MDA-MB-231, 48 h): 10.5 µM
- IC50 (Huh-7; Homo sapiens, Huh-7, 48 h): 9 µM
- Activity (SH-SY5Y [3]): 94%
- IC50 (SH-SY5Y [4]; Homo sapiens, SH-SY5Y): 7 µM
- IC50 (BP8; Mus musculus, BP8, 48 h): 19.4 µM
- IC50 (SH-SY5Y [5]; Homo sapiens, SH-SY5Y, 48 h): 7.1 µM
- IC50 [6]: 8 µM
- viability at 25 µM (SH-SY5Y [7]): 4%
- IC50 (A549; Homo sapiens, A549, 48 h): 21.8 µM
- IC50 (PC-3; Homo sapiens, PC-3, 48 h): 19.8 µM
- IC50 (HCT-116; Homo sapiens, HCT-116, 48 h): 6.2 µM

SMILES: O=Nc1c(-c2c(O)[nH]c3c(Cl)cccc23)[nH]c2ccccc12
- IC50 (SH-SY5Y [1]; Homo sapiens, SH-SY5Y, 24 h): 14 µM
- IC50 (SH-SY5Y [2]; [12]): 10 µM
- Activity (SH-SY5Y [3]): 92%
- IC50 [8]: 3.7 µM
- IC50 (SH-SY5Y [4]; Homo sapiens, SH-SY5Y): 11 µM
- IC50 (SH-SY5Y [5]; Homo sapiens, SH-SY5Y, 48 h): 12 µM
- IC50 [9]: 21 µM
- IC50 [10]: 6 µM
- viability at 25 µM (SH-SY5Y [7]): 7%

SMILES: Oc1[nH]c2c(Br)cccc2c1C1=Nc2ccccc2/C1=N\OCCN1CCNCC1
- IC50 (HT-29; ht-29): 6.3 µM
- IC50 (HEK293; hek293): 5 µM
- IC50 (SH-SY5Y [1]; sh-sy5y): 10.5 µM
- IC50 (SH-SY5Y [2]): 10 µM
- IC50 (MDA-MB-231; mda-mb-231): 5.3 µM
- IC50 (Huh-7; huh-7): 5.3 µM
- Activity (SH-SY5Y [3]): 94%
- IC50 (SH-SY5Y [4]; sh-sy5y): 10.3 µM
- IC50 (BP8; bp8): 5.6 µM
- IC50 (SH-SY5Y [5]; sh-sy5y): 6.2 µM
- IC50 [11]: > 10 µM
- IC50 (F1 (hepatoma cell line)): 1.7 µM
- Survival (SH-SY5Y [7]): 3%
- IC50 (A549; a549): 5.9 µM
- IC50 (PC-3; pc-3): 6.1 µM
- IC50 (HCT-116; hct-116): 5.4 µM

SMILES: CN(C)CCO/N=C1/C(c2c(O)n(C)c3c(Br)cccc23)=Nc2ccccc21.Cl
- IC50 (HEK293; Homo sapiens, HEK293, 48 h): 18.8 µM
- IC50 (SH-SY5Y [1]; Homo sapiens, SH-SY5Y, 24 h): 21 µM
- IC50 (SH-SY5Y [2]; sh-sy5y, read-out: IC50): 11 µM
- IC50 (MDA-MB-231; Homo sapiens, MDA-MB-231, 48 h): 17.8 µM
- IC50 (Huh-7; Homo sapiens, Huh-7, 48 h): 18 µM
- Activity (SH-SY5Y [3]): 80%
- IC50 [8]: > 10 µM
- IC50 (BP8; Mus musculus, BP8, 48 h): 19 µM
- IC50 (SH-SY5Y [5]; Homo sapiens, SH-SY5Y, 48 h): 9 µM
- IC50 [10]: > 10 µM
- IC50 [6]: 5.4 µM
- Survival (SH-SY5Y [7]): 4%
- IC50 (A549; Homo sapiens, A549, 48 h): 20.8 µM
- IC50 (PC-3; Homo sapiens, PC-3, 48 h): 25 µM
- IC50 (HCT-116; Homo sapiens, HCT-116, 48 h): 15.7 µM

SMILES: Cl.Cn1c(O)c(C2=Nc3ccccc3/C2=N\OCCN2CCCC2)c2cccc(Br)c21
- IC50 (HT-29; ht-29): 5.4 µM
- IC50 (HEK293; hek293): 8 µM
- IC50 (SH-SY5Y [1]; Homo sapiens, SH-SY5Y, 24 h): 7.3 µM
- IC50 (SH-SY5Y [2]; [12]): 5 µM
- IC50 (MDA-MB-231; mda-mb-231): 12 µM
- IC50 (Huh-7; huh-7): 5.6 µM
- Activity (SH-SY5Y [3]): 94%
- IC50 [8]: > 10 µM
- IC50 (SH-SY5Y [4]; Homo sapiens, SH-SY5Y): 13 µM
- IC50 (BP8; bp8): 7.5 µM
- IC50 (SH-SY5Y [5]; Homo sapiens, SH-SY5Y, 48 h): 4 µM
- IC50 [10]: > 10 µM
- IC50 [6]: 2.9 µM
- Survival (SH-SY5Y [7]): 1%
- IC50 (A549; Homo sapiens, A549, 48 h): 14.6 µM
- IC50 (PC-3; Homo sapiens, PC-3, 48 h): 19 µM
- IC50 (HCT-116; hct-116): 5.1 µM
